≈ marks a conversion by molar mass, not a printed value. Calls of active or inactive are those of the source. The calls are words filed in the database; no cut-off is given here.
Experiments:
HUVEC = experiment: Angiogenesis activity in HUVEC cells assessed as increase in tube formation at 1.8 uM measured after 8 hrs by inverted microscopy; type: functional, cell-based; conditions: Homo sapiens
Procedure, shortened: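 Early-passage HUVECs (passages 2–6), grown in DMEM with 10% FBS, glutamine, pyruvate and antibiotics, were seeded at 8 × 10⁴ cells/well on Matrigel. They were exposed to vehicle or compound for 8 h at 37 °C, 5% CO₂. Tubes were counted under an inverted microscope.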

[1] = Toxicity in Sprague-Dawley rat assessed as effect on blood pressure at 950 microg/kg, iv measured upto 24 hrs; type: organism-based; conditions: in vivo, 0.95 mg/kg, dose 950 µg/kg
Procedure, shortened: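 Male Sprague-Dawley rats (12 weeks, 200−220 g, SPF housing, free chow and water) received a single iv tail-vein injection of test compound or vehicle control, n = 3 per group, followed by blood pressure measurement.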

Rattus norvegicus [2] = experiment: Neuroprotective activity against middle cerebral artery occlusion-induced ischemia-reperfusion injury Sprague-Dawley rat model assessed as decrease in cerebral edema degree at 95 to 9500 microg/kg, iv treated immediately reperfusion in presence of PTIO measured after 24 hrs; type: functional, organism-based; conditions: dose 95-9500 µg/kg
Procedure, shortened: (§1)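 Male SD rats (12 weeks, 200–220 g; N = 8/group) underwent MCAO under […] (350 mg/kg) using a nylon intraluminal suture for 2 h, then reperfusion. Compound (95, 950 or 9500 μg/kg) was given iv immediately after reperfusion; where used, PTIO 1 mg/kg iv was given 30 min before. At 24 h, blinded scoring covered Longa neurological deficit, TTC infarct area/whole area, and edema from wet/dry brain weight (105 °C, 24 h).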

Rattus norvegicus [3] = experiment: (§2) Neuroprotective activity against middle cerebral artery occlusion-induced ischemia-reperfusion injury Sprague-Dawley rat model assessed as increase in CD31 expression in cerebral ischemic penumbra at 95 to 950 microg/kg, iv treated immediately reperfusion measured after 24 hrs in presence of PTIO by immunofluoresence assay; type: functional, organism-based; conditions: dose 95-950 µg/kg
Cortical neurone [4] = experiment: Effect on Nrf2 mRNA transcript level in OGD/R-induced rat primary cortical neuron pretreated at 1.8 uM for 24 hrs followed by subjected to OGD for 2 hrs measured after 24 hrs under normoxic condition by RT-qPCR analysis; type: functional, tissue-based
Procedure, shortened: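 Primary rat cortical neurons were pretreated with 1.8 μM compound for 24 h, given 2 h OGD, then 24 h normoxic culture. Nrf2, HO-1 and NQO1 mRNA were measured by RT-qPCR. Cytoplasmic and nuclear protein (30 μg/lane) were blotted for Nrf2, with lamin A and β-actin as references, and quantified by densitometry as the nuclear:cytoplasmic ratio. Three independent experiments, mean ± SD.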

Cortical neurone [5] = experiment: Neuroprotective activity against in OGD/R-induced rat cortical neuron cytotoxicity assessed as decrease in cell viability pretreated at 1.8 uM for 24 hrs followed by subjected to OGD for 2 hrs measured after 24 hrs under normoxic condition i n presence of ML385 by MTT assay; type: functional, tissue-based
Procedure, shortened: (§3)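 Cortical neurons were isolated from SD rat cortex by enzymatic digestion, plated on poly-lysine in 10% FBS DMEM, and pretreated 24 h at 1.8 μM in basal medium with 2% B27. OGD was run in glucose/FBS-free DMEM under 1% O₂, followed by 24 h reoxygenation in 10% FBS DMEM. Viability was read by MTT; apoptosis was also assessed. Three independent experiments.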

Cortical neurone [6] = experiment: Neuroprotective activity against in OGD/R-induced rat cortical neuron cytotoxicity assessed as decrease in cell viability pretreated at 1.8 uM for 24 hrs followed by subjected to OGD for 2 hrs measured after 24 hrs under normoxic condition by MTT assay; type: functional, tissue-based
Procedure, shortened: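 Primary rat cortical neurons from enzymatically digested cortex, plated on poly-lysine in DMEM/10% FBS for 4 h. Pretreated 24 h in neuron basal medium with 2% B27, then glucose/FBS-free DMEM at 1% O2. Returned to 10% FBS DMEM under normoxia for 24 h. Viability by MTT; three independent experiments, mean SD.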

[7] = Solubility of compound in water; type: physicochemical
Rattus norvegicus [8] = experiment: as §2, with “AuroraB + cells” for “CD31 expression”, “hrs” for “hrs in presence of PTIO”; type: functional, organism-based; conditions: dose 95-950 µg/kg
Cortical neurone [9] = experiment: Neuroprotective activity against in OGD/R-induced rat cortical neuron cytotoxicity assessed as activation of NO/cGMP/PKG pathway by measuring increase in cGMP level pretreated at 1.8 uM for 24 hrs followed by subjected to OGD for 2 hrs measured after 24 hrs under normoxic condition in presence of NS2028 by ELISA; type: functional, tissue-based
Cortical neurone [10] = experiment: Neuroprotective activity against in OGD/R-induced rat cortical neuron cytotoxicity assessed as activation of NO/cGMP/PKG pathway by measuring increase in cGMP level pretreated at 1.8 uM for 24 hrs followed by subjected to OGD for 2 hrs measured after 24 hrs under normoxic condition by ELISA; type: functional, tissue-based
[11] = Lipo-hydro partition coefficient, logP of compound; type: physicochemical; conditions: octanol/water
[12] = Neuroprotective activity against in OGD/R-induced rat primary cortical neuron apoptosis assessed as viable cells pretreated at 1.8 uM for 24 hrs followed by subjected to OGD for 2 hrs measured after 24 hrs under normoxic condition by PI/FITC-H staining based flow cytometry (reference value: 31.55%); type: functional; conditions: Cortical neurone, read-out: Activity; procedure, shortened: as §3
Rattus norvegicus [13] = experiment: as §2, with “AuroraB + cells” for “CD31 expression”; type: functional, organism-based; conditions: dose 95-950 µg/kg
Rattus norvegicus [14] = experiment: Angiogenic activity in middle cerebral artery occlusion-induced ischemia-reperfusion injury Sprague-Dawley rat model assessed as tube formation in cerebral ischemic penumbra at 95 to 9500 microg/kg, iv treated immediately reperfusion measured after 7 days by immunofluoresence assay; type: functional, organism-based; conditions: dose 95-9500 µg/kg, time 7.0 day
Procedure, shortened: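 After MCAO/reperfusion, SD rats (N = 5/group) were dosed iv immediately after reperfusion and then daily for 7 days, with or without PTIO. Paraffin brain sections (3 μm) were immunostained for CD31, Ki67 and Aurora B with DAPI. Vascular density was CD31⁺/DAPI⁺; proliferating endothelium was CD31⁺Ki67⁺/CD31⁺.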

[15] = GSH reactivity assessed as reaction rate measured at 8 equiv of GSH upto 24 hrs by HPLC analysis; type: ADME
[16] = Photostability of the compound under light at 200 uM measured after 24 hrs by HPLC analysis; type: physicochemical
[17] = GSH reactivity assessed as reaction rate measured at 4 equiv of GSH upto 24 hrs by HPLC analysis; type: ADME
Rattus norvegicus [18] = experiment: Neuroprotective activity against middle cerebral artery occlusion-induced ischemia-reperfusion injury Sprague-Dawley rat model assessed as increase in Ki67+ cells in cerebral ischemic penumbra at 95 to 950 microg/kg, iv treated immediately reperfusion measured after 24 hrs by immunofluoresence assay; type: functional, organism-based; conditions: dose 95-950 µg/kg
Rattus norvegicus [19] = experiment: In vivo activation of Nrf2 middle cerebral artery occlusion-induced ischemia-reperfusion injury Sprague-Dawley rat model assessed as phosphorylation at 950 microg/kg, iv treated immediately reperfusion measured after 24 hrs; type: functional, organism-based; conditions: dose 950.0 µg/kg
Procedure, shortened: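 Paraffin sections (3 μm) from MCAO rats were immunostained with anti-phospho-Nrf2 (1:100) and DAB, then scored blinded by average optical density over five fields per sample.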

Rattus norvegicus [20] = experiment: Neuroprotective activity against middle cerebral artery occlusion-induced ischemia-reperfusion injury Sprague-Dawley rat model assessed as decrease in cerebral edema degree at 95 to 9500 microg/kg, iv treated immediately reperfusion measured after 24 hrs; type: functional, organism-based; conditions: dose 95-9500 µg/kg; procedure, shortened: as §1
[21] = Stability of the compound in pH 6 phosphate buffer assessed as half life at 200 uM measured after 24 hrs by HPLC analysis; type: physicochemical; conditions: phosphate buffer pH 6, pH 6

solubility [7]: 33.2 µg/mL (≈ 124 µM)
logP [11]: 0.54
Activity [15]: 0.0363 h⁻¹
Stability [16]: Stable
Activity [17]: 0.0299 h⁻¹
half-life at 200 µM [21]: 1.1 h
SMILES: O=C(/C(=C/c1ccccc1)C[N+](=O)[O-])c1ccccc1
Activity (HUVEC): Active
Activity [1]: Non-Toxic
Activity (Rattus norvegicus [2]): inactive
Activity (Rattus norvegicus [3]): inactive
Activity (Cortical neurone [4]): inactive
Activity (Cortical neurone [5]): Active
Activity (Cortical neurone [6]): Active
Activity (Rattus norvegicus [8]): Active
Activity (Cortical neurone [9]): inactive
Activity (Cortical neurone [10]): Active
viability at 1.8 µM [12]: 69.8%
Activity (Rattus norvegicus [13]): inactive
Activity (Rattus norvegicus [14]): Active
Activity (Rattus norvegicus [18]): Active
Activity (Rattus norvegicus [19]): Active
Activity (Rattus norvegicus [20]): Active
